# Assay results: paper PMC11301096 (iScience, 2024)
# No end group written: not given here. *: point of attachment. Biotin = O=C1N[C@H]2[C@H](CS[C@H]2CCCCC(=O)*)N1
# Legend:
# Hep 3B cells = test: CCK-8 proliferative activity; type: cell-based, human; details: read-out: IC50, proliferation; CCK-8, 48 h, mean of n = 3
# Outline: (§1)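 Cells grown in DMEM with 10% FBS and 1% antibiotics at 37°C, 5% CO2; log-phase cells used. Seeded at 4×10^3/well for 24 h, then exposed to graded doses of test compound (DMSO stock) for 48 h. CCK-8 reagent added for 1–2 h in the dark; absorbance read at 450 nm. Three independent experiments.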
# Huh7 cells = test: CCK-8 proliferative activity; type: cell-based, human; details: read-out: IC50, proliferation; CCK-8, 48 h, mean of n = 3
# Outline: as §1
# [1] = test system: human normal hepatocyte L-O2; test: CCK-8 proliferative activity; type: cell-based; details: 10 μM and 20 μM BO1, CCK-8, 48 h
# Outline: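 Normal hepatocytes seeded at 4×10^3/well and incubated 24 h, then exposed to test compound for 48 h. CCK-8 reagent added for 1–2 h protected from light; absorbance measured at 450 nm. Three independent experiments.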
# L-O2 cells [2] = test: Cell cycle analysis by flow cytometry; type: cell-based, human; details: 20 μM BO1, 48 h
# Outline: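 Cells (5×10^5 per 100 mm dish) attached for 24 h, then exposed to test compound for 48 h. Cell pellets fixed in 70% ethanol for 4 h and washed twice with PBS. Stained with a DNA-content quantitation kit; cell-cycle distribution read by flow cytometry.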
# L-O2 cells [3] = test: Hoechst 33258 staining; type: cell-based, human; details: 20 μM BO1, 48 h
# Outline: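 Seeded at 4×10^4 cells/well for 24 h, then treated 48 h. Fixed in 4% tissue fixative for 15 min and stained with Hoechst 33258 for 5 min. Washed twice with PBS; nuclei viewed by fluorescence microscopy.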
# [4] = In vivo xenograft model, toxicity read-outs; parameters: species or system BALB/c-Nude mice; details: BO1 4.57 mg/kg intraperitoneally every other day, two weeks, n = 6
# Outline: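 Four-week-old male nude mice acclimatised 7 days, then implanted subcutaneously with 2×10^6 Hep 3B cells; randomised into two groups of 6. Once tumours reached 100 mm3, given 200 μL saline or test compound intraperitoneally every other day, with weighing and tumour measurement. Killed after two weeks; serum taken for ALT, AST and creatinine.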
# HSP90A = HSP90A (Homo sapiens, UniProt P07900); test: Biotinylated pull-down with western blot; type: binding; details: compared to samples extracted with IgG; cell extracts, 4°C, 12 h
# Outline: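 Bead-bound biotin-labelled test compound (4°C, 3 h) rotated with cell extracts at 4°C for 12 h. Beads washed in ice-cold NT2 buffer (4°C, 5 min), then four more washes. Bound proteins eluted with protein elution buffer plus DTT at 37°C for 2 h. Eluates analysed by LC-MS and western blot, with an IgG pull-down as negative control.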
HSP90A in samples pulled by bio-BO1 (western blot) (HSP90A),Substance,IC50 (Hep 3B cells) [µM],IC50 (Huh7 cells) [µM],activity of normal hepatocytes (proliferative activity) [1],cell cycle progression (L-O2 cells [2]),nuclear fluorescence staining (L-O2 cells [3]),"histopathological examination of major organs (heart, liver, spleen, and kidney), H&E [4]",serum alanine aminotransferase (ALT) activity [4],serum aspartate aminotransferase (AST) activity [4],serum creatinine (CREA) activity [4]
–,"GIGSAILSAGKSIIKGLAKGLAEHF-NH2 [BO1, Bombinin-BO1]",15.2,24.9,no significant change,not significantly affected,no significant changes,normal findings,comparable to those of control mice,comparable to those of control mice,comparable to those of control mice
significantly detected,bio-BO1: Biotin-labeled BO1 (Biotin-GIGSAILSAGKSIIKGLAKGLAEHF-NH2; SMILES CC[C@H](C)[C@H](NC(=O)CNC(=O)CCCC[C@@H]1SC[C@@H]2NC(=O)N[C@@H]21)C(=O)NCC(=O)N[C@@H](CO)C(=O)N[C@@H](C)C(=O)N[C@H](C(=O)N[C@@H](CC(C)C)C(=O)N[C@@H](CO)C(=O)N[C@@H](C)C(=O)NCC(=O)N[C@@H](CCCCN)C(=O)N[C@@H](CO)C(=O)N[C@H](C(=O)N[C@H](C(=O)N[C@@H](CCCCN)C(=O)NCC(=O)N[C@@H](CC(C)C)C(=O)N[C@@H](C)C(=O)N[C@@H](CCCCN)C(=O)NCC(=O)N[C@@H](CC(C)C)C(=O)N[C@@H](C)C(=O)N[C@@H](CCC(=O)O)C(=O)N[C@@H](Cc1c[nH]cn1)C(=O)N[C@@H](Cc1ccccc1)C(N)=O)[C@@H](C)CC)[C@@H](C)CC)[C@@H](C)CC),–,–,–,–,–,–,–,–,–
